Active and inactive are the calls of the source. No cut-off for these calls is given here.
What was measured:
Staphylococcus aureus [1] = assay: Antibacterial activity against fluoroquinolone sensitive Staphylococcus aureus SH1000 assessed as zone of inhibition at 10 mmol after 24 hrs Kirby-Bauer disc diffusion method; assay type: functional
In short: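 Discs: 6 mm autoclaved paper discs each loaded with 20 μL of compound in CHCl3 (1 or 10 mmol solutions), dried 30 min at 37 °C; 7 discs per compound per level. Inoculum: single colony grown 6 h at 37 °C with aeration in Mueller-Hinton broth, diluted with PBS to 0.5 McFarland, swabbed three directions onto Mueller-Hinton agar. Plates incubated 24 h at 37 °C.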

Staphylococcus aureus [2] = assay: Antibacterial activity against fluoroquinolone resistant Staphylococcus aureus USA300 JE2 assessed as zone of inhibition at 1 mmol after 24 hrs Kirby-Bauer disc diffusion method; assay type: functional
In short: (§1)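 Compounds dissolved in CHCl3 as 1 mmol or 10 mmol solutions; 20 µL loaded per sterile 6 mm paper disc and dried 30 min at 37 °C; 7 discs per concentration. Single colony grown in Mueller-Hinton broth with aeration for 6 h at 37 °C, diluted in PBS to 0.5 McFarland, then swabbed in three directions onto Mueller-Hinton agar. Discs applied; incubated 24 h at 37 °C.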

Staphylococcus aureus [3] = assay: Antibacterial activity against fluoroquinolone resistant Staphylococcus aureus USA300 JE2 assessed as zone of inhibition at 10 mmol after 24 hrs Kirby-Bauer disc diffusion method; assay type: functional; in short: as §1
Staphylococcus aureus [4] = assay: Antibacterial activity against fluoroquinolone sensitive Staphylococcus aureus SH1000 assessed as zone of inhibition at 1 mmol after 24 hrs Kirby-Bauer disc diffusion method; assay type: functional; in short: as §1
Staphylococcus aureus [5] = assay: Antibacterial activity against fluoroquinolone sensitive Staphylococcus aureus SH1000 at 32 mmol after 24 hrs Kirby-Bauer disc diffusion method; assay type: functional, organism-based
Staphylococcus aureus [6] = assay: Antibacterial activity against fluoroquinolone resistant Staphylococcus aureus USA300 JE2 at 32 mmol after 24 hrs Kirby-Bauer disc diffusion method; assay type: functional, organism-based

Row | SMILES | inhibition zone (IZ) (Staphylococcus aureus [1]) [cm] | inhibition zone (IZ) (Staphylococcus aureus [2]) [cm] | inhibition zone (IZ) (Staphylococcus aureus [3]) [cm] | inhibition zone (IZ) (Staphylococcus aureus [4]) [cm] | Activity (Staphylococcus aureus [5]) | Activity (Staphylococcus aureus [6])
1 | CCn1c(=O)cc(C)c2cc3c(C)cc(=O)n4c3c(c21)OCC4 | 2.2 | 1.8 | 3.2 | 0 | – | –
2 | CCn1c(=O)cc(C)c2cc3c(C)cc(=O)n4c3c(c21)OCCC4 | 2.3 | 0 | 2.7 | 0 | – | –
3 | CCOc1cc(C)c2cc3c(C)cc(=O)n4c3c(c2n1)OCC4 | 0 | 0 | 1 | 0 | – | –
4 | CCOc1cc(C)c2cc3c(C)cc(=O)n4c3c(c2n1)OC4 | 0 | 0 | 0 | 0 | inactive | inactive
5 | CCOc1cc(C)c2cc3c(C)cc(=O)n4c3c(c2n1)OCCC4 | 0 | 0 | 0 | 0 | – | –
6 | CCn1c(=O)cc(C)c2cc3c(C)cc(=O)n4c3c(c21)OC4 | 1.8 | 1.4 | 2.9 | 0 | – | –
7 | O=C(O)c1cn(C2CC2)c2cc(N3CCNCC3)c(F)cc2c1=O [CIPROFLOXACIN] | 3.1 | 0 | 1.2 | 1.8 | – | –

From ChEMBL document CHEMBL4373659, “Synthetic studies on the reverse antibiotic natural products, the nybomycins” (2019)
